The subject of data set [1] is Rattus norvegicus. The data set is described as follows: Radioactivity was determined in thyroid of female fischer 344 rats by intravenous administration after 30 minutes. The conditions noted are these: in vivo, 0.5 h. The format is ADME, organism-based, Thyroid gland. In a few lines: (§1)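 Female Fischer 344 rats, 10–12 weeks, 170–200 g, fed ad libitum. The 82Br-labeled fatty acid was taken up in 0.5 mL absolute ethanol and added dropwise to stirred 6% bovine serum albumin at ~40 °C (final ethanol 10%), then 0.22-μm filtered. Dosing was a lateral tail vein injection under ether anesthesia. Rats were killed by cervical fracture at the stated time and blood was taken by cardiac puncture.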

The subject of data set [2] is Rattus norvegicus. The data set is described as follows: Radioactivity was determined in lung tissues of female fischer 344 rats by intravenous administration after 30 minutes. The format is ADME, organism-based. Conditions: in vivo, 0.5 h. In a few lines:
as §1

For data set [3], the system named is Rattus norvegicus. The data set is described as follows: Radioactivity was determined in blood tissues of female fischer 344 rats by intravenous administration after 2 hours. The format is ADME, organism-based. The conditions noted are these: in vivo. An outline of the steps: as §1
For data set [4], the system named is Rattus norvegicus. In words: Radioactivity was determined in thyroid of female fischer 344 rats by intravenous administration after 2 hours. The format is ADME, organism-based, Thyroid gland. Conditions: in vivo. An outline of the steps:
as §1

For data set [5], the system named is Rattus norvegicus. The data set is described as follows: Radioactivity was determined in heart tissues of female fischer 344 rats by intravenous administration after 2 hours. The conditions noted are these: in vivo. The format is ADME, organism-based. An outline of the steps: as §1
The test system of data set [6] is Rattus norvegicus. The data set is described as follows: Radioactivity was determined in lung tissues of female fischer 344 rats by intravenous administration after 1 hour. The format is ADME, organism-based. Conditions: in vivo. An outline of the steps: as §1
Data set [7] deals with Rattus norvegicus. The data set is described as follows: Radioactivity was determined in heart tissues of female fischer 344 rats by intravenous administration after 5 minutes. The format is ADME, organism-based. The conditions noted are these: in vivo. In a few lines:
as §1

Data set [8] deals with Rattus norvegicus. The data set is described as follows: Radioactivity was determined in blood tissues of female fischer 344 rats by intravenous administration after 1 hour. The conditions noted are these: in vivo. The format is ADME, organism-based. In a few lines:
as §1

In data set [9] the test system is Rattus norvegicus. In words: Radioactivity was determined in kidneys of female fischer 344 rats by intravenous administration after 30 minutes. The format is ADME, organism-based, Kidney. Conditions: in vivo, 0.5 h. In a few lines:
as §1

Data set [10] deals with Rattus norvegicus. In words: Radioactivity was determined in kidneys of female fischer 344 rats by intravenous administration after 5 minutes. The format is ADME, organism-based, Kidney. The conditions noted are these: in vivo. In a few lines:
as §1

The subject of data set [11] is Rattus norvegicus. The data set is described as follows: Radioactivity was determined in liver tissues of female fischer 344 rats by intravenous administration after 5 minutes. The format is ADME, organism-based. The conditions noted are these: in vivo. In a few lines:
as §1

Data set [12] concerns Rattus norvegicus. In words: Radioactivity was determined in thyroid of female fischer 344 rats by intravenous administration after 5 minutes. The format is ADME, organism-based, Thyroid gland. Conditions: in vivo. In a few lines:
as §1

Data set [13] concerns Rattus norvegicus. In words: Radioactivity was determined in lung tissues of female fischer 344 rats by intravenous administration after 5 minutes. The conditions noted are these: in vivo. The format is ADME, organism-based. An outline of the steps:
as §1

The test system of data set [14] is Rattus norvegicus. In words: Radioactivity was determined in blood tissues of female fischer 344 rats by intravenous administration after 30 minutes. The format is ADME, organism-based. The conditions noted are these: in vivo, 0.5 h. An outline of the steps: as §1
Data set [15] has as its system Rattus norvegicus. In words: Radioactivity was determined in heart tissues of female fischer 344 rats by intravenous administration after 1 hour. The format is ADME, organism-based. The conditions noted are these: in vivo. An outline of the steps:
as §1

Data set [16] concerns Rattus norvegicus. The data set is described as follows: Radioactivity was determined in thyroid of female fischer 344 rats by intravenous administration after 1 hour. The format is ADME, organism-based, Thyroid gland. Conditions: in vivo. In a few lines:
as §1

Data set [17] has as its system Rattus norvegicus. The data set is described as follows: Radioactivity was determined in liver tissues of female fischer 344 rats by intravenous administration after 2 hours. Conditions: in vivo. The format is ADME, organism-based. An outline of the steps: as §1
The subject of data set [18] is Rattus norvegicus. The data set is described as follows: Radioactivity was determined in liver tissues of female fischer 344 rats by intravenous administration after 30 minutes. The format is ADME, organism-based. Conditions: in vivo, 0.5 h. An outline of the steps:
as §1

Data set [19] concerns Rattus norvegicus. The data set is described as follows: Radioactivity was determined in lung tissues of female fischer 344 rats by intravenous administration after 2 hours. The format is ADME, organism-based. The conditions noted are these: in vivo. An outline of the steps: as §1
The subject of data set [20] is Rattus norvegicus. The data set is described as follows: Radioactivity was determined in liver tissues of female fischer 344 rats by intravenous administration after 1 hour. The format is ADME, organism-based. Conditions: in vivo. In a few lines: as §1
Data set [21] relates to Rattus norvegicus. In words: Radioactivity was determined in blood tissues of female fischer 344 rats by intravenous administration after 5 minutes. The format is ADME, organism-based. Conditions: in vivo. An outline of the steps: as §1
Data set [22] deals with Rattus norvegicus. The data set is described as follows: Radioactivity was determined in heart tissues of female fischer 344 rats by intravenous administration after 30 minutes. The format is ADME, organism-based. The conditions noted are these: in vivo, 0.5 h. In a few lines:
as §1

Data set [23] concerns Rattus norvegicus. In words: Radioactivity was determined in liver tissues of female fischer 344 rats by intravenous administration after 1 day. The format is ADME, organism-based. The conditions noted are these: in vivo, 24 h. An outline of the steps:
as §1

The test system of data set [24] is Rattus norvegicus. In words: Radioactivity was determined in lung tissues of female fischer 344 rats by intravenous administration after 1 day. The format is ADME, organism-based. Conditions: in vivo, 24 h. An outline of the steps: as §1
Data set [25] has as its system Rattus norvegicus. In words: Radioactivity was determined in heart tissues of female fischer 344 rats by intravenous administration after 1 day. The format is ADME, organism-based. Conditions: in vivo, 24 h. In a few lines: as §1
The test system of data set [26] is Rattus norvegicus. The data set is described as follows: Radioactivity was determined in blood tissues of female fischer 344 rats by intravenous administration after 1 day. The conditions noted are these: in vivo, 24 h. The format is ADME, organism-based. In a few lines:
as §1

Experimental findings from ChEMBL document CHEMBL1122968, “Myocardial imaging agents: synthesis, characterization, and evaluation of (Z)- and (Z,E)-18-[82Br]bromo-5-tellura-17-octadecenoic acids” (J Med Chem, 1985) are described below.

Turning to `O=C(O)CCC[Te]CCCCCCCCCCC/C=C/Br` (stereo in doubt; form 1), the Dose/g in [1] was found to be 10.86%; in [2], 1.53%; in data set [3], 0.46%; in [4], 9.52%; in data set [5], 2.56%; in data set [6], 1.61%. The Dose/g in [7] is 2.77%; in data set [8] it was 0.43%; in data set [9] it was 1.49%; in data set [10] it was 1.62%; in [11], 7.33%; in [12], 7.56%. For the same molecule, the Dose/g in data set [13] is reported as 1.26%; in data set [14] it was 0.61%; in [15], 3.01%; in [16], 9.26%; in data set [17], 5%; in data set [18] it was 6.13%. In addition, the Dose/g is 1.49% in data set [19], 5.47% in data set [20], 0.13% in [21] and 2.51% in data set [22].
Consider `O=C(O)CCC[Te]CCCCCCCCCCC/C=C/Br` (stereo in doubt; form 2), for which the Dose/g in data set [2] is reported as 2.08%; in [6] it was 1.88%; in data set [23] it was 3.15%; in data set [7], 3.28%; in [8], 0.39%; in data set [9] it was 2.15%. Further, the Dose/g is recorded as 1.48% in [24]; 2.6% in data set [25]; 2.31% in data set [10]; 6.87% in data set [11]; 1.91% in data set [13]; 0.34% in data set [14]. For the same molecule, the Dose/g in data set [26] was found to be 0.88%; in data set [15] it was 3.47%; in data set [18], 6.79%; in data set [20] it was 6.04%; in data set [21], 0.18%; in [22], 3.79%.
Turning to `O=C(O)CCC[Te]CCCCCCCCCCC/C=C/I`, the Dose/g in data set [7] is 3.99%; in data set [8] it was 0.19%.
